The subject of one data set is Mus musculus. The experiment in a line: In vivo inhibition of SPPL2a in mouse assessed as accumulation of CD74/p8 in splenocyte lysate at 150 mg/kg administered via oral gavage as single dose measured 16 hrs post dose by Western blot method. In kind it is functional, organism-based. Put shortly:
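Mice gavaged in 0.5% MC:0.5% Tween or PEG:D5W 3:1. Spleens dissociated, red cells lysed with ACK, 1 × 10^6 cells lysed with protease inhibitors; 18 μg lysate on 10% gel, blotted, CD74 full length and p8 detected with rat anti-mouse CD74 In-1 and Alexa488 anti-rat IgG, LiCor scan; p8/full-length ratio expressed as percent of reference compound ratio.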

Data set [1] can be described thus: Total plasma concentration in mouse at 10 mg/kg, po administered as single dose after 4 hrs by LC/MS/MS analysis. The format is ADME, organism-based.
Data set [2] has as its target T1, Signal peptide peptidase-like 2A (Mus musculus, UniProt Q9JJF9).
T1 sequence (Q9JJF9 whole entry): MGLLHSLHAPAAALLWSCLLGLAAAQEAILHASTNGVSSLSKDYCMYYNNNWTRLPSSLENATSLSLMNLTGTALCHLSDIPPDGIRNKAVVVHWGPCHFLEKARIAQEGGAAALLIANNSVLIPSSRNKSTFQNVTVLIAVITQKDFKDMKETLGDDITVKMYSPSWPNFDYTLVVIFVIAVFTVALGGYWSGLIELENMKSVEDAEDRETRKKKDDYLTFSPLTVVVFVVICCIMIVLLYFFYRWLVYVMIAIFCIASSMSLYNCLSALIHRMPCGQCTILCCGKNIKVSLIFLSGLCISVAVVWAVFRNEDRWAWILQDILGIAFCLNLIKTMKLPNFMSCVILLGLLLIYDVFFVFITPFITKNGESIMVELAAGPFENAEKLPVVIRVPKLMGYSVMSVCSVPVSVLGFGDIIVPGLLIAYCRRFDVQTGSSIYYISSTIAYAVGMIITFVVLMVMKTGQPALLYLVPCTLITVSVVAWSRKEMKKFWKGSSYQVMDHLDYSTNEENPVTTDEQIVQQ
The data set is described as follows: Inhibition of SPPL2a in mouse whole blood assessed as increase in CD74/p8 accumulation after 5.5 hrs by Western bot method. The gist of the method:
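Mouse whole blood (200 μL) with compound from 20× stock, 0.5% DMSO final, 5.5 h at 37 °C, 5% CO2 with rotation. RBC lysis, washes, lysis in Tris pH 6.8/Triton/deoxycholate buffer; Western blot with rat anti-mouse CD74 (In-1); p8 band intensity normalized to CD74 full-length/β-actin for dose response.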

A short description of data set [3]: Stability in mouse liver microsomes at […] preincubated for 3 mins followed by NADPH addition measured after 1 hr in presence of GSH and [13C2-15N-glycine]-GSH by HPLC/MS method. The following applies: read-out: Stability. The format is ADME, microsome.
Data set [4] in a line: Total concentration in Lewis rat blood at 1 mg/kg, po bid after 24 hrs by LC/MS/MS analysis. The format is ADME, organism-based. To be noted: read-out: Drug uptake.
In a further data set the test system is Rattus norvegicus. The experiment in a line: Dose normalized drug uptake in Wistar rat at 10 mg/kg, po bid measured up to 7 hrs by LC/MS/MS analysis. To be noted: in vivo. The format is ADME, organism-based, Wister.
Data set [5] in a line: Octanol-buffer partition coefficient, log P of the compound by LC/MS/MS based shake flask method. The format is physicochemical.
Data set [6] addresses T2, Signal peptide peptidase-like 2A (Homo sapiens, UniProt Q8TCT8).
T2 sequence (Q8TCT8 whole entry): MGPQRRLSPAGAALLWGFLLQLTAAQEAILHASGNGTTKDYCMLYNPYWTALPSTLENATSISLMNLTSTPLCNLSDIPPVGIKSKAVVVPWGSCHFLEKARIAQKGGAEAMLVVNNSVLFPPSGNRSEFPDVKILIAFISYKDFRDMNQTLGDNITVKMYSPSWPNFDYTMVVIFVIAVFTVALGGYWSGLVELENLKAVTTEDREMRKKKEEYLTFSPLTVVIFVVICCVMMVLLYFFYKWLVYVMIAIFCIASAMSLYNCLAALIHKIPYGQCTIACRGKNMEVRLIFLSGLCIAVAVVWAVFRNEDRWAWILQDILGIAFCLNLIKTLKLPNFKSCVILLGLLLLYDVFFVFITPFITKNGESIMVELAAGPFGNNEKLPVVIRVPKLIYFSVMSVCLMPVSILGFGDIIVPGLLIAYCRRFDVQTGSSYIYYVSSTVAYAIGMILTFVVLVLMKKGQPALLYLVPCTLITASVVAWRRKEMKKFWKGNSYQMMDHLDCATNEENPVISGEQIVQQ
The experiment in a line: Inhibition of human SPPL2a expressed in human U2OS cells using EGFP-labeled TNFalpha (1 to 76 residues) NTF as substrate after 24 hrs by Hoechst staining based high content imaging analysis. The format is cell-based. Put shortly:
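Stable U-2 OS lines expressing human SPPL2a, SPPL2b or SPP constitutively (mouse SPPL2a line analogous, mouse TNFα(aa1-77)-NTF-EGFP-NLS) with doxycycline-inducible EGFP substrate. 3000 cells/well, 3−4 h, then 11-point inhibitor 100 μM to 1 nM, 0.9% DMSO, 5 μg/mL doxycycline, 24 h 37 °C. PFA fixed, Hoechst nuclei; nuclear minus cytoplasmic EGFP intensity; inhibition vs 0.5 μM reference and DMSO; IC50 by nonlinear regression.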

Data set [7] deals with T3, Signal peptide peptidase-like 2A (Rattus norvegicus, UniProt D3ZNG3).
T3 sequence (D3ZNG3 whole entry): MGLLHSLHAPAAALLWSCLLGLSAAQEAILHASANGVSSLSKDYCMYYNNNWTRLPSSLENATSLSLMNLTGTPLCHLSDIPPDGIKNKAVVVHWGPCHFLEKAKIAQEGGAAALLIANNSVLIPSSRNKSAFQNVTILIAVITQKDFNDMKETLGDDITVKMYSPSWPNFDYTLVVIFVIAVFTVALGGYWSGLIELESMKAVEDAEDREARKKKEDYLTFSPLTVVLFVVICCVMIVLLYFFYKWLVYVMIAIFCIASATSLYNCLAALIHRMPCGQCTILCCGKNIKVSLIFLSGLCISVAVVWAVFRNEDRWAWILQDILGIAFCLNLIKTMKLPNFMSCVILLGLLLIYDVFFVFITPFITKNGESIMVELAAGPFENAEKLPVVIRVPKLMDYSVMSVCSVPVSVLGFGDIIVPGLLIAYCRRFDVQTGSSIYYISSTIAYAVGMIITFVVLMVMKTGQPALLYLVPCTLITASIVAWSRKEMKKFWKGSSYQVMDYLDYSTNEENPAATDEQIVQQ
The data set is described as follows: Inhibition of rat SPPL2a expressed in human U2OS cells using EGFP-labeled TNFalpha (1 to 77 residues) NLS as substrate after 24 hrs by Hoechst staining based high content imaging assay. In kind it is cell-based. The gist of the method: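 Stable U-2 OS line with constitutive rat SPPL2a and doxycycline-inducible rat TNFα(aa1-77)-NTF–EGFP-NLS; 3000 cells/well, 3–4 h at 37 °C, then inhibitor in doxycycline medium, 11-point, 100 μM–1 nM final (0.9% DMSO, 5 μg/mL doxycycline), 24 h. PFA fixation, Hoechst nuclei; nuclear minus cytoplasmic-ring EGFP intensity. Normalised to DMSO and reference-inhibitor controls; IC50 by nonlinear regression.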

Activity calls are given as the source filed them. The rule behind the calls is not given here.

In the case of `Cc1ccccc1NC(=O)C[C@@H](C)C(=O)N[C@@H]1C(=O)N2CCCN2Cc2ccccc21`, the inhibition result with Mus musculus is “Active”. The concentration at 4 h in data set [1] is 57 nM. Besides, in data set [2], the IC50 is 550 nM. The remaining at 1 h in data set [3] worked out at 92%.
In the case of `Cc1ncc(F)cc1NC(=O)C[C@H](C(=O)N[C@@H]1C(=O)N2CC3(CC3)CN2C(=O)c2ccccc21)C1CC1`, in data set [4], the concentration at 24 h was 49 nM. For the same compound, in the data set on Rattus norvegicus, the Druguptake/dose is reported as 421 nM. Also, the logP in data set [5] was found to be 2.3. Besides, the IC50 in data set [6] is 160 nM; in data set [7], 56 nM.

Values taken from ChEMBL document CHEMBL4043282, “Discovery of the First Potent, Selective, and Orally Bioavailable Signal Peptide Peptidase-Like 2a (SPPL2a) Inhibitor Displaying Pronounced Immunomodulatory Effects In Vivo” (J Med Chem, 2018).
